Hits are enriched below; roughly 3.6% of the tested compounds scored in any of these assays.
RAM inhibit – yeast RAM network inhibition | inhibition, % at 50 µM | S. cerevisiae dse1pr::URA3 reporter, 5-FOA growth OD615, 2 d; analog-sensitive cbk1-as2 kinase mutant strain | 190,000 compounds, 1.8% hits;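 active = inhibition above a set limit, 3 SD over mean compound inhibition, cut at about 8.4% in these data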;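 also: inhibition rescues growth on 5-FOA so higher OD means more RAM inhibition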
BB579 growth dn – chemicals that inhibit yeast BB579 growth in restrictive medium (lifespan-shortening candidates); S. cerevisiae BB579 growth, OD615, 48 h; inhibition, % at 10 µM; 140,000 compounds, 0.51% hits; AID 804;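 active = inhibition above a set limit, 3 SD over the mean compound inhibition, cut at about 44% in these data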
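Assay system: S. cerevisiae DeaD strain BB579 yeast. Medium: CSMM-D restrictive synthetic medium containing dextrose (glucose). Times: 4 h cell preincubation, 48 h compound exposure, 30 °C humidified. Signal: OD615 turbidity measurement. Benchmarks: positive control amphotericin B 10 µg/mL.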
Yeast life ext – yeast lifespan extension; AID 775; 130,000 compounds, 0.68% hits; S. cerevisiae growth with nicotinamide, OD615; deaD strain in restrictive glucose medium; inhibition of the nicotinamide effect, % at 10 µM;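 active = inhibition above a set limit, placed 3 SD over the median of all compounds, cut at about 26% in these data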
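System: DeaD-strain S. cerevisiae / Buffer or medium: CSMM-D, restrictive glucose (dextrose) synthetic minimal medium / Probe or stimulus: nicotinamide, 1.5 mM, co-present with compound / Compound: one concentration, 10 µM, DMSO 0.25% / Incubation: 48 h compound exposure at 30 °C, humidified / Technique: optical density (absorbance) at 615 nm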
Measles CPE – protection of cells from measles virus; 140,000 compounds, 1.5% hits; Measles virus-infected cells, CPE protection, absorbance; protection (pct of control), % at 4 µM; in the data active = protection mostly above about 24%, no sharp cut-off; inactive = mostly below about 26%
Phagocytosis inh – macrophage phagocytosis inhibition. inhibition, % at 5 µM. J774A.1 macrophage IgG-bead phagocytosis, imaging. 110,000 compounds, 0.07% hits;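 active = inhibition above the mean of the plate negative controls plus 5 SD, cut at about 13% in these data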;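 also: phagocytic index as fraction of beads internalized from green versus red external bead signal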
Hits are given with their value; – = inactive; · = no result given; [ ] = dose if it differs, or a comment.

SMILES	RAM inhibit	BB579 growth dn	Yeast life ext	Measles CPE	Phagocytosis inh
CC(C)C(OC(=O)CN1C(=O)COc2ccccc21)C(=O)NC1CCCC1 (stereo not given)	–	–	34	–	–
CCCCCCCCNC(=O)CCNC(=O)c1ccc(C(C)(C)C)cc1	–	–	–	–	–
CCN(CC)S(=O)(=O)c1ccc(N2CCCC2)c(NS(=O)(=O)c2ccc(F)cc2)c1	9.8	–	–	–	–
Cc1nc2ccc(S(=O)(=O)N(C)CC(=O)Nc3ccccc3F)cc2s1	–	·	·	·	·
O=C(CC12CC3CC(CC(C3)C1)C2)N1CCN(S(=O)(=O)c2cccs2)CC1	–	–	–	–	–
CNC(=O)C1CC(=O)N(CCc2ccccc2)C(=Nc2ccc(OC)cc2)S1 (stereo not given)	–	·	·	·	·
OCCN1CCN(c2nc(-c3ccccc3)c3cc(Cl)ccc3n2)CC1	–	–	–	63	·
CC(C)CNC(=O)c1cccc(NC(=O)c2ccco2)c1	–	–	–	21.9	–
CCCC(C(=O)O)N1C(=O)/C(=C/c2cccn2C)SC1=S (stereo not given)	–	–	26.9	–	–
CCCn1c(=O)c(C(=O)NNS(=O)(=O)c2ccc(Cl)cc2)c(O)c2ccccc21	–	–	27	–	–
CO/N=C(\c1nonc1N)N1CCN(c2ccc(Cl)cc2[N+](=O)[O-])CC1	–	–	–	–	·
Cc1c(C)c2ccc(OS(C)(=O)=O)c(C)c2oc1=O	–	–	–	–	–
C/C(=N\Nc1ccc(Cl)cc1)c1ccccn1	–	92.0	–	–	–
COc1ccc(C(CC(=O)c2ccc(C)cc2)C(C#N)C#N)cc1OC (stereo not given)	–	–	–	–	–
Cc1cc(C)c(C(=O)COC(=O)CCNS(=O)(=O)c2c(Cl)cccc2Cl)cc1C	10	–	–	–	–
CCn1c(CSCc2ccc(F)cc2)nnc1SCC(=O)N1CCN(c2ccccc2)CC1	–	–	–	–	–
CCc1cccc(CC)c1NC(=O)/C(C#N)=C/c1ccccc1C(F)(F)F	–	–	–	–	–
O=S(=O)(NCc1ccccc1F)NCc1ccccc1F	–	·	·	·	·
Cc1cc2ncn(/N=C/c3ccc(-c4ccccc4)o3)c2cc1C	9.5	–	–	–	–
O=P(COCCCCCOCP(=O)(c1ccccc1)c1ccccc1)(c1ccccc1)c1ccccc1	–	·	·	·	·
CCc1ccccc1NC(=O)/C(C#N)=C\c1ccc(Sc2ccccc2)o1	–	–	–	–	·
CC(C)OC(=O)c1ccc(N)cc1	–	·	·	·	·
Cn1c(-c2ccccc2)cc(=O)c2ccccc21	–	–	–	–	–
OCCSc1ncnc2c1oc1ccccc12	–	–	–	–	–
COc1ccc(CCNC(=O)c2cc(C(=O)c3cc(C)ccc3O)cn(CCc3ccc(OC)cc3)c2=O)cc1	–	–	–	–	–
SMILES	RAM inhibit	BB579 growth dn	Yeast life ext	Measles CPE	Phagocytosis inh
Cn1nc(C(F)(F)F)c(/C=N/OC(=O)c2ccc(Cl)cc2)c1Cl	–	–	–	–	·
O=C(NC1CCCCC1)Oc1cccc2ccccc12	–	·	·	·	·
O=C(CSc1cccc[n+]1[O-])c1cc2ccccc2o1	–	99.2	–	–	–
CC(=O)c1ccc(N2CCN(C(=O)CCS(=O)(=O)c3ccc(C)cc3)CC2)cc1	–	–	–	47	–
CN1CCN(CCc2cn3ncc(C#N)c3nc2-c2ccc(F)cc2)CC1	11	·	·	·	·
CCSc1nc2cc(OC)c(OC)cc2c(=O)n1CCc1ccccc1	8.6	–	–	–	–
N=C1/C(=C/c2cccn2Cc2ccc(F)cc2)C(=O)N=C2SC=CN12	–	·	·	·	·
O=C(CSCc1ccc([N+](=O)[O-])cc1)Nc1ccc(S(=O)(=O)N2CCCCCC2)cc1	10	–	–	–	–
C/C=C/Cn1c(N2CCCCCC2)nc2c1c(=O)[nH]c(=O)n2C	–	–	136.5	–	·
O=C(O)CCC(=O)Nc1sc2c(c1C(=O)Nc1cccc3ccccc13)CCCCC2	–	–	30.1	–	–
C=CCOn1c(C)c(C(C)=O)c2c3nonc3ccc21	–	–	·	–	·
COCCNC(=S)N/N=C/c1ccc(OCc2ccc(C(=O)OC)cc2)c(OC)c1	10	–	–	–	–
COCCOC(=O)c1c(NC(=O)CN2CCCc3ccccc32)sc(C(N)=O)c1C	11	–	–	–	–
CCCOC(=O)c1ccc(Oc2cn[nH]c2-c2ccc(OC)cc2O)cc1	–	69	–	–	–
CCCn1c(=O)[nH]c(=O)c2c1nc(-c1ccccc1)n2CCN1CCOCC1	–	–	57	–	–
CC12CN3CC(C)(CN(C1)C3c1ccc(Br)cc1O)C2 (stereo not given)	–	–	33	–	–
CC1=NOC(=O)/C1=C\c1ccc(-c2ccc(Cl)cc2Cl)o1	–	45	–	–	·
CCOC(=O)c1c(NC(=O)c2ccccc2C)sc2c1CC(C)(C)OC2	8.8	–	–	–	–
O=C(Nc1cc(Sc2ccccn2)cc([N+](=O)[O-])c1)c1cccc(F)c1	9.4	–	–	–	–
O=C(c1ccc(Cl)c(Cl)c1)N1CCC(=O)N(C(COCc2cccc(Cl)c2)Cc2ccccc2)CC1 (stereo not given)	10	–	–	–	·
COc1ccccc1/C=C/C(=O)N1CCC(c2ccccc2)C1 (stereo not given)	–	–	–	–	–
O=C(COC(=O)COc1ccc(Cl)cc1Cl)Nc1cccnc1Cl	–	–	–	–	–
CCC1=NN(S(=O)(=O)c2ccc(C)cc2)C(O)(C(F)(F)F)C1 (stereo not given)	–	·	·	·	·
COc1ccc(-c2cc(N)n(S(=O)(=O)c3c(F)c(F)c(F)c(F)c3F)n2)cc1OC	–	–	77	–	–
CC[C@H](C)[C@@H](NC(=O)O[C@@H]1C(=O)c2cc(OC)ccc2O[C@H]1c1ccc(OC)c(Br)c1)C(=O)OC	–	–	–	–	·
SMILES	RAM inhibit	BB579 growth dn	Yeast life ext	Measles CPE	Phagocytosis inh
COc1ccccc1C(=O)Oc1ccc2c(c1)O/C(=C\c1ccncc1)C2=O	–	–	47	–	–
COc1cc(OC)cc(-c2nnc(SCC(=O)N3CCCc4ccccc43)o2)c1	–	–	–	35.4	–
CCc1cc2c(=O)c(-c3nc4ccccc4[nH]3)coc2cc1OC(=O)N1CCOCC1	11	–	–	–	·
CCOc1cc(C(=O)OCC(=O)Nc2c(C)cccc2C)ccc1OCC(=O)N1CCOCC1	–	–	–	33	–
O=C(Cc1ccc2c(c1)CCCC2)Nc1ccc2ccccc2c1	–	–	–	–	–
CC(C)(C)c1ccc(CN2C(=O)CSC2=O)cc1	–	·	·	·	·
Cc1ccc(SCCC(=O)NC2CC2)cc1	–	·	·	·	·
COc1cc(/C=N/NC(N)=O)ccc1OC(=O)c1cccs1	–	·	·	·	·
Cc1ccc(S(=O)(=O)N2CCC(=O)N(CCOCc3ccc(C(F)(F)F)cc3)CC2)cc1	–	–	–	–	·
CCOc1ccc(N2C(=O)C3ON(c4ccccc4)C(c4cccs4)C3C2=O)cc1 (stereo not given)	–	·	·	·	·
COC(=O)[C@H](Cc1ccccc1)NC(=O)O[C@@H]1C(=O)c2cc(OC)ccc2O[C@H]1c1ccc(OC)c(Br)c1	11	–	–	–	·

Assay outcomes: PubChem, several laboratories
